We go through 3 compounds from ChEMBL document CHEMBL1157789, “Design, synthesis and SAR of phenylamino-substituted 5,11-dihydro-dibenzo[a,d]cyclohepten-10-ones and 11H-dibenzo[b,f]oxepin-10-ones as p38 MAP kinase inhibitors” (Bioorg Med Chem Lett, 2010).

Active and inactive are the calls of the source. The rule behind the calls is not given here.

The target of assay [1] is Insulin receptor (Homo sapiens) (UniProt P06213). Put plainly: Inhibition of INSR at 10 uM.
The target in assay [2] is T1, NUAK family SNF1-like kinase 1 (Homo sapiens) (UniProt O60285).
T1 sequence (whole entry): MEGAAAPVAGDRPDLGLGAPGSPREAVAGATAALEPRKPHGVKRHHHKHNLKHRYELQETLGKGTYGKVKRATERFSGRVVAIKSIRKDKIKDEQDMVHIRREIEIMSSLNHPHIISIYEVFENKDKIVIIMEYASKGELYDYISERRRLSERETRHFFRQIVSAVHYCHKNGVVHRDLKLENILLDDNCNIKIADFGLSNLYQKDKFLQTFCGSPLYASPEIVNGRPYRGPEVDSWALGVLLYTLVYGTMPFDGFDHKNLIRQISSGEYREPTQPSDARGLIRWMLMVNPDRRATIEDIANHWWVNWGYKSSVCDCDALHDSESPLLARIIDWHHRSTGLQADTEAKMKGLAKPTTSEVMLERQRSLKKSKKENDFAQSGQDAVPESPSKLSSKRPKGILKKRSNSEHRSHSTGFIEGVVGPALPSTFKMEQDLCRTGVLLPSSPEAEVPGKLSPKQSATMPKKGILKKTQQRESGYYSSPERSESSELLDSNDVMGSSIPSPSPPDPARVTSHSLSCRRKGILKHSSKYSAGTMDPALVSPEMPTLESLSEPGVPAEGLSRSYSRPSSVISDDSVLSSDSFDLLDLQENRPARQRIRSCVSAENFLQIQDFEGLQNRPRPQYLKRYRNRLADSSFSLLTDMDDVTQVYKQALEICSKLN
In words: Inhibition of ARK5 at 10 uM.

For assay [3], the target named is RAC-alpha serine/threonine-protein kinase (Homo sapiens) (UniProt P31749). Put plainly: Inhibition of AKT1 at 10 uM.
For assay [4], the target named is T2, Serine/threonine-protein kinase PLK4 (Homo sapiens) (UniProt O00444).
T2 sequence (whole entry): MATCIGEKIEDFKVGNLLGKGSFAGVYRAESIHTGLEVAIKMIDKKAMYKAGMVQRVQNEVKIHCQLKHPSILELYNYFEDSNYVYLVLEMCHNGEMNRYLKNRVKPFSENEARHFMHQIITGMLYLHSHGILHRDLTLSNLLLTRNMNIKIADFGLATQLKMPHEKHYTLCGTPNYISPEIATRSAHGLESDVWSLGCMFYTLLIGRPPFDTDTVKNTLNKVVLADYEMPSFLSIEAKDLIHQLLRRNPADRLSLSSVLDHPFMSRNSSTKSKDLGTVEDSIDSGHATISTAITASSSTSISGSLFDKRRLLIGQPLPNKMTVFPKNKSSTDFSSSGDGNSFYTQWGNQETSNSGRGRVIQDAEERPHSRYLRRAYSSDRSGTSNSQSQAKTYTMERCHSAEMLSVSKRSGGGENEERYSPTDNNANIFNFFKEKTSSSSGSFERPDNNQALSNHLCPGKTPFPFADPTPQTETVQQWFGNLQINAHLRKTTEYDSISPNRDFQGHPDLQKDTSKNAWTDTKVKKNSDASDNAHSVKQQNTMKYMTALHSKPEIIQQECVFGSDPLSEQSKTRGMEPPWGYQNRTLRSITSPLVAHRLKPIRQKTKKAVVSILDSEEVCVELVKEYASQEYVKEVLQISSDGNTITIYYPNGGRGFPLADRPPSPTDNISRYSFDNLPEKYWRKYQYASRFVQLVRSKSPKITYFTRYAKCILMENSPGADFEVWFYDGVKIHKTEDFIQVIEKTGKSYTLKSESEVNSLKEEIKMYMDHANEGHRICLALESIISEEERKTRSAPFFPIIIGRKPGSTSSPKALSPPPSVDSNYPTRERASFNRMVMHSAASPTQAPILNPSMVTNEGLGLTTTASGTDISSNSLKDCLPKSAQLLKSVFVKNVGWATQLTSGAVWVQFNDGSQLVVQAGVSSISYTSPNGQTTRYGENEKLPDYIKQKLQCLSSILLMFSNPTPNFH
In words: Inhibition of SAK at 10 uM.

The target of assay [5] is Insulin-like growth factor 1 receptor (Homo sapiens) (UniProt P08069). Put plainly: Inhibition of IGF1R at 10 uM.
In assay [6] the target is Serine/threonine-protein kinase N1 (Homo sapiens) (UniProt Q16512). Put plainly: Inhibition of PRK1 at 10 uM.
A short description of assay [7]: Inhibition of p38 assessed as rate of ATF-2 phosphorylation at 10 uM by immunosorbent non-radioactive enzyme assay. The gist of the method: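 p38α MAP kinase ELISA-type (immunosorbent, non-radioactive) assay. Enzyme was incubated with ATP at 100 µM, ATF-2 as substrate, and test compound at 10^-5 to 10^-8 M. Activity was read as the rate of ATF-2 phosphorylation. SB203580 served as the reference inhibitor.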

In assay [8] the target is Casein kinase II subunit alpha (Homo sapiens) (UniProt P68400). Put plainly: Inhibition of CK2alpha1 at 10 uM.
The target of assay [9] is Hepatocyte growth factor receptor (Homo sapiens) (UniProt P08581). In words: Inhibition of MET at 10 uM.
Assay [10] concerns the target Proto-oncogene tyrosine-protein kinase Src (Homo sapiens) (UniProt P12931). In words: Inhibition of SRC at 10 uM.
For assay [11], the target named is Serine/threonine-protein kinase PLK1 (Homo sapiens) (UniProt P53350). In words: Inhibition of PLK1 at 10 uM.
Assay [12] concerns the target Vascular endothelial growth factor receptor 2 (Homo sapiens) (UniProt P35968). In words: Inhibition of VGFR2 at 10 uM.
The target of assay [13] is Tyrosine-protein kinase receptor UFO (Homo sapiens) (UniProt P30530). In words: Inhibition of AXL at 10 uM.
The target of assay [14] is BDNF/NT-3 growth factors receptor (Homo sapiens) (UniProt Q16620). In words: Inhibition of TRKB at 10 uM.
Assay [15] relates to Serine/threonine-protein kinase B-raf (Homo sapiens), P15056 [V600E]. In words: Inhibition of B-Raf V600E mutant at 10 uM.
The target in assay [16] is Aurora kinase B (Homo sapiens) (UniProt Q96GD4). Put plainly: Inhibition of Aurora B at 10 uM.
Assay [17] has as its target Focal adhesion kinase 1 (Homo sapiens) (UniProt Q05397). In words: Inhibition of FAK at 10 uM.

A word on the inhibition: it is the percentage by which the read-out fell short of the control.

Chain of Casein kinase II subunit alpha (Homo sapiens) (P68400 whole entry, looked up): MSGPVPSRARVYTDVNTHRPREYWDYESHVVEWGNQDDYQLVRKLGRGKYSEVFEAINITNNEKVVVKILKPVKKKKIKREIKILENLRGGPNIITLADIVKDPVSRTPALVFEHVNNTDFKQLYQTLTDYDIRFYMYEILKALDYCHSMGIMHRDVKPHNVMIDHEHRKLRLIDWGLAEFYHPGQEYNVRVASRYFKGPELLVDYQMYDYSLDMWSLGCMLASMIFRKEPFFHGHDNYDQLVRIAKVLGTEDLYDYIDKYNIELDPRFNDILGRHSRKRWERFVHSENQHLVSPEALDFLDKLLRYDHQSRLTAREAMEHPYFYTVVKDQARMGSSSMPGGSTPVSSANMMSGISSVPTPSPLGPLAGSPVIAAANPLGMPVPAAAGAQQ
Chain of RAC-alpha serine/threonine-protein kinase (Homo sapiens) (P31749 whole entry): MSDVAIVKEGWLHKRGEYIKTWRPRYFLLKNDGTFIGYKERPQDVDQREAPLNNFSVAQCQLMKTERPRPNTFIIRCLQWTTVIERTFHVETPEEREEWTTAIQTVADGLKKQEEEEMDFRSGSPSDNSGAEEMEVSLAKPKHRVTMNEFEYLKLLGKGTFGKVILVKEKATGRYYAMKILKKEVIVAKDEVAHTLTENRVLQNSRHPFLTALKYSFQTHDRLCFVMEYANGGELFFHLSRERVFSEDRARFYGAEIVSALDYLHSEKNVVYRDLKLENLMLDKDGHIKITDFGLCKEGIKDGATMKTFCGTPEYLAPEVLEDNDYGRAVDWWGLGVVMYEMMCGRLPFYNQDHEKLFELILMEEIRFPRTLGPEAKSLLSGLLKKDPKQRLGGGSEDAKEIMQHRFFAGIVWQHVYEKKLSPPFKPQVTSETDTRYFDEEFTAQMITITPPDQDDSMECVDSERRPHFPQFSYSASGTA
Chain of Proto-oncogene tyrosine-protein kinase Src (Homo sapiens) (P12931 2-536 limits assumed): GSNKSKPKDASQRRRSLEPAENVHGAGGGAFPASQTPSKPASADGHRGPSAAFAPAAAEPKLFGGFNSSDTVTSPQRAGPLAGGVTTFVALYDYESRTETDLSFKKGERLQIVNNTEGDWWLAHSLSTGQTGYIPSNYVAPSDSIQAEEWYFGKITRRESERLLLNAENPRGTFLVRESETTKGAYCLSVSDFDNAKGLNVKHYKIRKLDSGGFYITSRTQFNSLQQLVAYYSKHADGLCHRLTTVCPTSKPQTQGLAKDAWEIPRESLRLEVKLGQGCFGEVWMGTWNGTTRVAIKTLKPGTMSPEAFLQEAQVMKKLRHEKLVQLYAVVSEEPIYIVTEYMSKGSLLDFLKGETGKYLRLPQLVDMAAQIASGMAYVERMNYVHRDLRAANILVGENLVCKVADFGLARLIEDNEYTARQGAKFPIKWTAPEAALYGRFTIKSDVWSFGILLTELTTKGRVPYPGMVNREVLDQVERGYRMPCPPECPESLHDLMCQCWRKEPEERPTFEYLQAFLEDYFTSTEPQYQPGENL
Chain of BDNF/NT-3 growth factors receptor (Homo sapiens) (Q16620 32-822 limits assumed): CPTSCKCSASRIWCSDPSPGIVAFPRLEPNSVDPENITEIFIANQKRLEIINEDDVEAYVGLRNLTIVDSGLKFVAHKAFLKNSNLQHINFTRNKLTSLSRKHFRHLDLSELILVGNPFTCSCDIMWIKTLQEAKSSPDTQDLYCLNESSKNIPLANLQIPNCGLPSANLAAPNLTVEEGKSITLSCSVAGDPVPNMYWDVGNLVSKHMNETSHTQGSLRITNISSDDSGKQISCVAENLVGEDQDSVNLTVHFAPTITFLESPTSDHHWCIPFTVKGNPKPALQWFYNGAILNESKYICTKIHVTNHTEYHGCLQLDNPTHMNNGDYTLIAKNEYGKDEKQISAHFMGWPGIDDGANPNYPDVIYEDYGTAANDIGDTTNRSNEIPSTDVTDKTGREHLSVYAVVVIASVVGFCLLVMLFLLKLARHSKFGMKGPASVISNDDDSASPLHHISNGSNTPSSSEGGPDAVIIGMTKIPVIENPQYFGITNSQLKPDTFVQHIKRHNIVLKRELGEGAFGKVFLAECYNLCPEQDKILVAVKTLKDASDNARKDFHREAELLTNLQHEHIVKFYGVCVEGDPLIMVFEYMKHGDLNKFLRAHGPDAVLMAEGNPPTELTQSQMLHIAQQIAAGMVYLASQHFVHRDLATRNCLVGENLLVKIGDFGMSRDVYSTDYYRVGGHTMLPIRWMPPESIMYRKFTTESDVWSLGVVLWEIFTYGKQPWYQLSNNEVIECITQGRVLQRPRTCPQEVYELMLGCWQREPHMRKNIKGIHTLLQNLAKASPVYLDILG
Chain of Hepatocyte growth factor receptor (Homo sapiens) (P08581 whole entry): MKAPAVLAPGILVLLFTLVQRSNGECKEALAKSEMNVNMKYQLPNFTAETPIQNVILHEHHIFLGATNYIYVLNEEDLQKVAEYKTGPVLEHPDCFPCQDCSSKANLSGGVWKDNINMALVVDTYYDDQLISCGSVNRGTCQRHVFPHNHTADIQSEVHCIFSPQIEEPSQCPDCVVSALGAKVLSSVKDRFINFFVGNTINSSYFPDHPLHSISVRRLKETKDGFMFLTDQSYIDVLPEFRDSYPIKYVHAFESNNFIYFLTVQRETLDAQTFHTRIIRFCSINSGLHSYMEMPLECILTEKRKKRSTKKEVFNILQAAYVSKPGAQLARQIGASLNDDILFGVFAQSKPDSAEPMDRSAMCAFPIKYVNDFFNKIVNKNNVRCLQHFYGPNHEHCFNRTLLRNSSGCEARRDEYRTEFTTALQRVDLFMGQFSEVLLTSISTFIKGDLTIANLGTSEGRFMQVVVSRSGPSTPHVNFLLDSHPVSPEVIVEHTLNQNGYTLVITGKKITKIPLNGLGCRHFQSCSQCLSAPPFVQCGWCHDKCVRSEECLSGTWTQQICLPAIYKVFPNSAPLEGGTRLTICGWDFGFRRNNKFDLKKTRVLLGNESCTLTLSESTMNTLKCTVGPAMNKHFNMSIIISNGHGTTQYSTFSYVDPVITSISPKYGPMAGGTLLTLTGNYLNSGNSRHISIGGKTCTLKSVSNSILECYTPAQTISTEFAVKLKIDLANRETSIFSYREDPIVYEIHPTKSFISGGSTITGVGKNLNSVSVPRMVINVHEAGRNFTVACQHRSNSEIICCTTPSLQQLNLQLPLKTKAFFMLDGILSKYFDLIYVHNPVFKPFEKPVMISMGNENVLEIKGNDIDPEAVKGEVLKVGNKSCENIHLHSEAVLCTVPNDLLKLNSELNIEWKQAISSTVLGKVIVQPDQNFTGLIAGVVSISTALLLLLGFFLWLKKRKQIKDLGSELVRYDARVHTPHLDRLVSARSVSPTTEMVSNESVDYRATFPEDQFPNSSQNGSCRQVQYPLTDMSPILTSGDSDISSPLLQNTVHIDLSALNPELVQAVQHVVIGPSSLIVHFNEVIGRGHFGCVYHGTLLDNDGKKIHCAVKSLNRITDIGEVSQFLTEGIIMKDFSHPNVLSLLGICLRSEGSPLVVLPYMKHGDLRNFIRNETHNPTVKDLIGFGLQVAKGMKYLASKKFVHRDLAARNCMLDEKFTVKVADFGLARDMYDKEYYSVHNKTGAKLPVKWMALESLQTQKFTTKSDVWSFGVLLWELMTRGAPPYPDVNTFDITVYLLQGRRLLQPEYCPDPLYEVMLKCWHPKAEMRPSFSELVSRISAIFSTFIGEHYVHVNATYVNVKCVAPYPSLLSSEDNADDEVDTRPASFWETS
Chain of Tyrosine-protein kinase receptor UFO (Homo sapiens) (P30530 whole entry): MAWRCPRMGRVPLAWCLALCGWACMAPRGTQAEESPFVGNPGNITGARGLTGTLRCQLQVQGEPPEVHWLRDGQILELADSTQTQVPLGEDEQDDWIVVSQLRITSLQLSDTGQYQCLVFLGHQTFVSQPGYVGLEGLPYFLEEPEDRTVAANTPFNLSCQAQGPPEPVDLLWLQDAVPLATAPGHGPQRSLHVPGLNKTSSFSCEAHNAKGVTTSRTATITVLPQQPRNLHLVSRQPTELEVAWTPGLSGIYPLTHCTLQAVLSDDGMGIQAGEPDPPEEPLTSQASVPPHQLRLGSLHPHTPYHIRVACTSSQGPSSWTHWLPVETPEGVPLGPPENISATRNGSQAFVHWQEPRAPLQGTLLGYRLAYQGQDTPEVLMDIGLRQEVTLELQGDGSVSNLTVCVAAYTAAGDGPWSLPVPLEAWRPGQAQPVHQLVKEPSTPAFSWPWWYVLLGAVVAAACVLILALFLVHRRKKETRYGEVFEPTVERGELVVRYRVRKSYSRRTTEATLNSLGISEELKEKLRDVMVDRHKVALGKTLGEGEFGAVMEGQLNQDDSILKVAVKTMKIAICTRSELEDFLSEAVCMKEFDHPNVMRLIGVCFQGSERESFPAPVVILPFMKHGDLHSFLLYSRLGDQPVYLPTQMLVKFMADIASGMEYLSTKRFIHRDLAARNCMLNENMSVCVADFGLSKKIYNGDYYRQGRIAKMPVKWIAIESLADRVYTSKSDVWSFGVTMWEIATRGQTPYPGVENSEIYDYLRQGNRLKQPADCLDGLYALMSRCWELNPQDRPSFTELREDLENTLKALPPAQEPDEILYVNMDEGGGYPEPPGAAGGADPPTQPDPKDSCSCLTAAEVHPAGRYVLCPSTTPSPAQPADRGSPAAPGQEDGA
Chain of Aurora kinase B (Homo sapiens) (Q96GD4 whole entry): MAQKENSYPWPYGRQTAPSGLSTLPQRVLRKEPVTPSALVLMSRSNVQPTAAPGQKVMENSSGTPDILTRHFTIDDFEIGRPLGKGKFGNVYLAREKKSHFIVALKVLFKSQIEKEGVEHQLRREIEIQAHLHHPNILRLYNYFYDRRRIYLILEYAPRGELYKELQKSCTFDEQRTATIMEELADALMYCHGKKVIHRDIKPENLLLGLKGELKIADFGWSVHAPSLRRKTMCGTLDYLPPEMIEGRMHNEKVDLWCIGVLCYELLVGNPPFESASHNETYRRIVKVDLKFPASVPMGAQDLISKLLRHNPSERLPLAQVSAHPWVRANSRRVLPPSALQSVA

Take `Nc1ccc(Nc2ccc3c(c2)Cc2ccccc2CC3=O)cc1`: the inhibition result in [1], in assay [2], in [3], in assay [4], in [5] and in [6] was “inactive” throughout. Further, the inhibition entry in [8], in assay [9], in assay [10], in assay [11], in assay [12] and in assay [13] was “inactive” throughout. In addition, the inhibition entry in assay [14], in assay [15], in assay [16] and in assay [17] was “inactive” each time. Moreover, the inhibition in assay [7] is 15%.
Turning to `O=C1Cc2ccccc2Cc2cc(NCc3ccccc3)ccc21`, the inhibition entry in assay [1], in assay [2], in assay [3], in [4], in [5] and in assay [6] was “inactive” throughout. Moreover, the inhibition entry in assay [8], in assay [9], in [10], in assay [11], in assay [12] and in assay [13] was “inactive” each time. Besides, the inhibition result in [14], in [15], in assay [16] and in [17] was “inactive” throughout. Further, the inhibition in assay [7] is 9%.
As for `O=C1Cc2ccccc2Cc2cc(-c3ccccc3)ccc21`, the inhibition result in assay [1], in [2], in [3], in assay [4], in [5] and in assay [6] was “inactive” each time. In addition, the inhibition result in assay [8], in [9], in assay [10], in [11], in assay [12] and in [13] was “inactive” throughout. For the same compound, the inhibition result in assay [14], in assay [15], in assay [16] and in assay [17] was “inactive” throughout. For the same compound, the inhibition in [7] came out at 43%.
